# hiPSC survival: enhancers of single-cell hiPSC survival, primary screen, ATPlite luminescence; 100% = ROCK inhibitor wells, 0% = DMSO; survival enhancement, % at 20 µM; actives 0.044% (n = 360,000); AID 602274, 2012; in the data active means survival enhancement above about 18%;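 further: cells exposed to compounds for 16 hours before the ATP read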
# Gli-Sufu block: Gli-Sufu pathway antagonists, primary screen, luciferase luminescence, Sufu-KO-LIGHT cells, uHTS | Sufu-KO-LIGHT fibroblasts, Gli luciferase reporter luminescence | inhibition, % at 5 µM | actives 0.74% (n = 340,000);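 active means inhibition above about 55%, limit read from the data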;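 further: 0% = DMSO-treated cells and 100% = wells with medium but no cells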
# H9c2 TAG inh: inhibitors of triacylglycerol accumulation, primary screen, cell-based, uHTS, fluorescence, H9c2; AID 651582, 2012; inhibition, % at 12.5 µM; H9c2 cells, Nile Red lipid (TAG) fluorescence; cells loaded with 200 µM oleic acid; actives 0.66% (n = 230,000);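 active means pattern-corrected inhibition of lipid staining of at least 50% with the nuclear-stain viability signal not falling by more than 50%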;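 further: 0% = DMSO wells and 100% = triacsin C control wells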
# 697 NFkB inh: inhibitors of PMA/ionomycin-induced NF-kB reporter, 697 cells, primary screen, B-cell NF-kB inhibitor project, cell-based, luminescence, uHTS. 697 B-cell NF-kB luciferase reporter, 16 h. inhibition, % at 4 µM. actives 0.33% (n = 330,000); in the data active means inhibition above about 35%
# Jurkat NFkB inh: inhibitors of induced NF-kB luciferase reporter, primary screen, TCR NF-kB activation inhibitor project, cell-based, luminescence, uHTS; Jurkat, PMA/ionomycin-induced NF-kB luciferase reporter; actives 0.53% (n = 330,000); inhibition, % at 4 µM; in the data active means inhibition above about 50%
# Lipid droplet: inhibitors of hepatocyte lipid droplet formation, primary screen, imaging, high-throughput imaging, BODIPY stain. AML12 mouse hepatocytes, oleate lipid droplets. inhibition, % at 6.5 µM. actives 0.4% (n = 240,000). AID 1656, 2009;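 active means lipid droplet intensity inhibited by at least 50%, with more than 500 cells counted; inconclusive means wells with under 300 cells, treated as cytotoxic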
#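 Test system: AML12 mouse liver cells; schedule: overnight exposure; technique: high-content imaging of BODIPY-stained droplets and DAPI nuclei; read-out: % inhibition of corrected integrated BODIPY droplet signal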
# Jurkat NFkB conf: PMA/ionomycin-induced NF-kB reporter inhibitors, Jurkat retest, confirmation, T-cell NF-kB inhibitor project, cell-based, luminescence, single concentration; shares compounds with Jurkat NFkB inh; Jurkat NF-kB luciferase, 16 h; inhibition, % at 4 µM; actives 27% (n = 2,700); AID 435020, 2010;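 active means inhibition reaching about 45% at 4 µM in either replicate, limit read from the data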;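 further: plate controls were PMA/ionomycin stimulated DMSO wells for no effect and unstimulated DMSO wells for full effect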
# 697 NFkB conf: PMA/ionomycin-induced NF-kB reporter inhibitors, 697 retest, confirmation, B-cell NF-kB inhibitor project, cell-based, luminescence, single concentration; inhibition, % at 4 µM; AID 449746, 2010; actives 35% (n = 2,000); shares compounds with 697 NFkB inh; 697 B-cell NF-kB luciferase, 16 h; in the data active means inhibition mostly above about 28%, no sharp cut-off; inactive means mostly below about 22%
# An asterisk follows results filed as active; i = inactive; ? = inconclusive; / = no result shown. The list is not random: actives were taken first. Their share in the collection is about 1.8%.
SMILES,hiPSC survival,Gli-Sufu block,H9c2 TAG inh,697 NFkB inh,Jurkat NFkB inh,Lipid droplet,Jurkat NFkB conf,697 NFkB conf
COCCNc1nnc(SC(C)C(=O)Nc2ccc(-c3nc4ccc(C)cc4s3)cc2)s1 (stereo unspecified),-3,-63,/,-294,-125,2,/,-282
N#Cc1c(NC(=O)c2ccccc2)sc2c1CCCCC2,-2,7,/,-280,-179,-6,-138,-237
O=C(Nc1ccc2c(c1)OCO2)c1ccc(Cl)s1,-2,-54,/,-88,-155,1,-87,/
COc1ccc(O)c(C(=O)CC(=O)c2ccccc2)c1,/,/,/,-251,-158,/,-108,-196
COc1ccc(-c2cn(CCC(=O)NCc3ccc(C)cc3)c(CCN)n2)cc1,-3,9,/,-33,-16,/,/,/
COc1cccc(/C=N/NC(=O)c2ccc(N3CCCC3=O)cc2)c1,0,-37,/,-468,27,9,/,-142
COc1ccc2[nH]c(C(=O)Nc3cccc(C)n3)cc2c1,0,-102,-12,-281,-189,9,-96,-231
O=C(/C=C/c1ccc([N+](=O)[O-])cc1)c1cccs1,-1,-4,-25,16,-10,0,/,/
Cc1nnc2ccc(-c3cccc(NS(=O)(=O)c4ccccc4Cl)c3)nn12,0,21,33,32,2,/,/,/
O=C(O)c1ccc(-c2noc(-c3ccc(F)cc3)n2)cc1,-1,-94,-3,-313,-75,/,/,-283
Nc1cccc2c1C(=O)N(CCOc1ccccc1F)C2=O,-1,9,/,-319,-183,2,-120,-360
CC(C)OC(=O)c1sc2nc(-c3ccccc3)ccc2c1N,-3,9,/,-276,-290,/,-8,-81
Cc1ccc(/C=N/Nc2nc(C(C)(C)C)cs2)o1,-1,-30,/,-44,-30,-13,/,/
O=c1oc2ccccc2cc1-c1nc2c(s1)CCCC2,-4,-90,/,-305,-165,/,-79,-369
COc1ccc(NC(=S)N/C(=N/CS(=O)(=O)c2ccccc2)c2ccccc2)cc1,-3,-28,/,-211,-151,-4,-9,/
FC(F)(F)c1nnc2c(Sc3ccccc3)nc3ccc(Cl)cc3n12,-5,19,/,67*,85*,/,-17,14
COc1ccc(O)c(C(=O)CC(=O)c2ccncc2)c1,-1,-48,-4,/,/,/,/,/
C=CCn1c(C)cc(C(=O)CN2C(=O)c3ccccc3S2(=O)=O)c1C,0,89*,5,66*,89*,/,49*,45*
CC(C)(C)C(=O)/C(=C\c1ccc([N+](=O)[O-])cc1)n1cncn1,/,/,/,44*,76*,-4,57*,50*
CCOC1=C2[C@@H](CN(S(=O)(=O)c3ccccc3C)[C@H]2c2ccc(Cl)cc2)[C@H]2C(=O)NC(=O)[C@H]2C1,0,/,/,/,/,/,/,/
ClC1=C(Cl)C(Cl)=C(Cl)C1=C/C=C/c1ccccc1,4,79*,127,-275,55*,40,-14,-26
O=C(CC(Nc1ccccc1Cl)C(=O)O)c1ccccc1 (stereo unspecified),-1,22,5,-269,-256,-17,17,-52
Cc1cccc(NC(=S)c2nc3ccccc3s2)c1,0,-31,8,-235,-173,/,-103,/
CNC(=O)c1ccc(-c2cc3onc(-c4ccccc4)c3c(=O)n2C)cc1,0,-69,7,-171,-107,/,/,/
Cc1cc(NC(=O)c2ccccc2C)n(-c2cccc(F)c2)n1,-1,3,/,7,-19,4,/,/
SMILES,hiPSC survival,Gli-Sufu block,H9c2 TAG inh,697 NFkB inh,Jurkat NFkB inh,Lipid droplet,Jurkat NFkB conf,697 NFkB conf
NS(=O)(=O)c1ccc(CCNC(=O)c2cccc(S(=O)(=O)N3CCc4ccccc43)c2)cc1,0,/,-1,/,/,/,/,/
Oc1ccccc1-c1cc(-c2ccc(F)cc2)n[nH]1,0,29,-28,-272,-164,-2,-100,-236
COc1ccc(N=Cc2sc(O)c3ccccc23)cc1,-2,-142,-29,-299,-175,18,17,-71
Cc1ccc(NC(=S)Nc2ccc3cn[nH]c3c2)cc1C,-1,-14,7,-53,-10,-24,/,/
O=C(c1cc(-c2ccc(Cl)cc2)on1)N1CCCCCC1,-1,-103,/,-141,-169,-18,-157,/
COc1ccc(-c2ccc3sc4ccccc4c(=O)c3c2)cn1,-4,-100,-12,-301,-202,/,-127,-255
COc1ccc(-c2cc(C(=O)NCC(C)C)no2)cc1,5,-92,/,-138,-157,-3,-90,/
CCCOc1ccc(F)cc1-c1cc(C(=O)NCc2ccco2)[nH]n1,1,/,3,/,/,/,/,/
Cn1ncc2c(Nc3ccc(-c4ccccc4)cc3)ncnc21,0,-51,/,-436,-110,16,/,-450
Cc1ccc(-c2cc(-c3ccc(C)cc3O)[nH]n2)cc1,0,-89,/,-261,-200,0,-107,-272
CN(CC(=O)Nc1cccc(F)c1)C(=O)C1(c2ccccc2)CC1,0,3,-7,21,-1,/,/,/
CCN1/C(=C/c2ccc3cccc(C)c3[n+]2CC)Sc2ccccc21,-4,88*,/,102*,92*,/,77*,87*
CCOC(=O)Cc1csc(NS(=O)(=O)c2ccc(SC)cc2)n1,3,-7,0,-5,-7,-31,/,/
CC(=O)Nc1ccc(S(=O)(=O)Oc2ccc3c(c2)C(C)=CC(C)(C)N3)cc1,/,/,/,i,-18,-49,/,i
CN1/C(=C\C=[N+](C)c2ccccc2)C(C)(C)c2ccccc21,-1,85*,/,83*,74*,/,66*,57*
Cc1ccc(-c2cc(-c3ccc(F)cc3)n[nH]2)c(O)c1,0,-70,-34,-270,-165,8,-125,-278
COCCN(Cc1nc(-c2ccc(-c3ccccc3)cc2)oc1C)C(C)C,1,-57,-14,-322,-25,-10,/,-436
COc1ccc(NC(=O)[C@@H](NC(N)=O)C(C)C)cc1Cl,2,-6,2,6,13,7,/,/
CC(C)(C)C1C/C(=C/c2ccccn2)C(=O)/C(=C/c2ccccn2)C1 (stereo unspecified),8,66*,84,105*,100*,-87,-5,-124
CCOCCCNC(=O)c1ccc2c(c1)N=C(CC)c1cc(Br)ccc1S2,0,41,41,-251,78*,?,55*,14

# High-throughput results (PubChem)
